Experimental data reported in the M2OR odorant receptor database.
Numbering of substitutions follows the chain as printed.

How the values were obtained:
Settings in all cases: stereoisomer not certain
OR6C65 (Homo sapiens) = molecular target: T1, OR6C65 (Homo sapiens) (UniProt A6NJZ3)
T1 sequence (whole entry): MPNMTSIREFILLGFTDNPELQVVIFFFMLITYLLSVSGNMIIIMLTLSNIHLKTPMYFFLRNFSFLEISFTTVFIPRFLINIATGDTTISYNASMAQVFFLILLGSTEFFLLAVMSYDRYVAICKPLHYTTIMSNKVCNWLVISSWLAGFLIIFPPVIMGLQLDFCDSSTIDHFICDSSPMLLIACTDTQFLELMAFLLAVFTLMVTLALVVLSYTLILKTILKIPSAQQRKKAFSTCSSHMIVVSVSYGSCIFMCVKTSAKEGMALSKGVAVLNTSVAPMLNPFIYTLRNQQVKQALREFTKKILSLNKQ
Procedure, shortened: (§1)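 Values were gathered from published papers (main text and supplementary material), with extra details requested from the original authors when needed, and checked for typos and inconsistencies. Each receptor–molecule pair is called responsive (active) if the original authors judged the measured signal statistically different from baseline, and non-responsive (inactive) otherwise. Assay methods varied by source, often transient mammalian cell-line luciferase assays. Recorded details include cell line, G-protein, co-transfected protein and tags.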

OR6C68 (Homo sapiens) = molecular target: T2, OR6C68 (Homo sapiens) (UniProt A6NDL8)
T2 sequence (whole entry): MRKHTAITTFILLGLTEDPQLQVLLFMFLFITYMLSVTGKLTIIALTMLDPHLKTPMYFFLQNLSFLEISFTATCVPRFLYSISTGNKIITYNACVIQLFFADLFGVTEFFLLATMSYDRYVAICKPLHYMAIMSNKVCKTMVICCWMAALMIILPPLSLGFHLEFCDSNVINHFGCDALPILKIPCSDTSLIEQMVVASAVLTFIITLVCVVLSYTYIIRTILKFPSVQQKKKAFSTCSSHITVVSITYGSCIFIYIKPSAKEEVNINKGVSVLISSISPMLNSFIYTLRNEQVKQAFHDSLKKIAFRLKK
Procedure, shortened: as §1

OR6C70 (Homo sapiens) = molecular target: T3, OR6C70 (Homo sapiens) (UniProt A6NIJ9)
T3 sequence (whole entry): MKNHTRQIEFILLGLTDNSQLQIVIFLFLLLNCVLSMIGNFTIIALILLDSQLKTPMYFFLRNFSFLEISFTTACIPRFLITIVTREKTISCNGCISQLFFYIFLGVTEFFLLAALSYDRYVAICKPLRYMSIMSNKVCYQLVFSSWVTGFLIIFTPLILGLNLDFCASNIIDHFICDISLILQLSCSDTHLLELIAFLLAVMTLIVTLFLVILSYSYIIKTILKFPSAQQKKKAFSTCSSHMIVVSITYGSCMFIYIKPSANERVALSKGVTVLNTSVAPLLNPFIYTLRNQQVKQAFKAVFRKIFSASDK
Procedure, shortened: as §1

OR6C74 (Homo sapiens) = molecular target: T4, OR6C74 (Homo sapiens) (UniProt A6NCV1)
T4 sequence (whole entry): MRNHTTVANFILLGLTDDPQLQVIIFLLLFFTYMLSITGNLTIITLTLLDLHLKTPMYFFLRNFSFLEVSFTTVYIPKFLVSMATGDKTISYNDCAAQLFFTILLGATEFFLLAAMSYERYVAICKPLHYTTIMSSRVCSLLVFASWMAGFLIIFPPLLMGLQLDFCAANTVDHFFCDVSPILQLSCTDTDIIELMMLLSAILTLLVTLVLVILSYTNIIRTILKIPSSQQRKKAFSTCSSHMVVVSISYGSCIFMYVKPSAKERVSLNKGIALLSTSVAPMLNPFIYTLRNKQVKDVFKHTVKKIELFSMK
Procedure, shortened: as §1

OR6C75 (Homo sapiens) = molecular target: T5, OR6C75 (Homo sapiens) (UniProt A6NL08)
T5 sequence (whole entry): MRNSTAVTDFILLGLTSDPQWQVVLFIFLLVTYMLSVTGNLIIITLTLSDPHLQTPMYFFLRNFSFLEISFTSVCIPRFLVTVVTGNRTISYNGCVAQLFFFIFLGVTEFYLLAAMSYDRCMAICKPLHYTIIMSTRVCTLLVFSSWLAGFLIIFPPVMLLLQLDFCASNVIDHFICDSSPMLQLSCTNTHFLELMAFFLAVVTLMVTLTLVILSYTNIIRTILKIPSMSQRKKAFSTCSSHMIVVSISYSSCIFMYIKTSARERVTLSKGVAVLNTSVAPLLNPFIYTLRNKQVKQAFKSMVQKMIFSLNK
Procedure, shortened: as §1

OR6C76 (Homo sapiens) = molecular target: T6, OR6C76 (Homo sapiens) (UniProt A6NM76)
T6 sequence (whole entry): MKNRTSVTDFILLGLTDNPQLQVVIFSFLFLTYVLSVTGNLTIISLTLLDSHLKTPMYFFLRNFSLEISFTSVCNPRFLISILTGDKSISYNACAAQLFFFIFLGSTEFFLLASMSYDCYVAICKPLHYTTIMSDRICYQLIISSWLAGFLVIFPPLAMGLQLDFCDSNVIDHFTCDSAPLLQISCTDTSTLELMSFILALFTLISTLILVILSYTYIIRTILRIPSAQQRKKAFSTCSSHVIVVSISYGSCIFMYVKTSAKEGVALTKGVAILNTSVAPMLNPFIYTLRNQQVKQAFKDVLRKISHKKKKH
Procedure, shortened: as §1

OR6F1 (Homo sapiens) = molecular target: T7, OR6F1 (Homo sapiens) (UniProt Q8NGZ6)
T7 sequence (whole entry): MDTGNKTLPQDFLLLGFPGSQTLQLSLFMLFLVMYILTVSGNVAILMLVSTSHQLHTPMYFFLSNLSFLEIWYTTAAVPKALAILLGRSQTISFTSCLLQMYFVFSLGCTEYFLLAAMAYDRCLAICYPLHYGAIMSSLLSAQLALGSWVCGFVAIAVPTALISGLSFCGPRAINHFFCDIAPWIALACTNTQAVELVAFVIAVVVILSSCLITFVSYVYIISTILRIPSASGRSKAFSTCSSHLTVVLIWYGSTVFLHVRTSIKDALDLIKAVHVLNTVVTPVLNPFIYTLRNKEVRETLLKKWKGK
Procedure, shortened: as §1

OR6J1 (Homo sapiens) [1] = molecular target: T8, OR6J1 (Homo sapiens) (UniProt Q8NGC5)
T8 sequence (whole entry): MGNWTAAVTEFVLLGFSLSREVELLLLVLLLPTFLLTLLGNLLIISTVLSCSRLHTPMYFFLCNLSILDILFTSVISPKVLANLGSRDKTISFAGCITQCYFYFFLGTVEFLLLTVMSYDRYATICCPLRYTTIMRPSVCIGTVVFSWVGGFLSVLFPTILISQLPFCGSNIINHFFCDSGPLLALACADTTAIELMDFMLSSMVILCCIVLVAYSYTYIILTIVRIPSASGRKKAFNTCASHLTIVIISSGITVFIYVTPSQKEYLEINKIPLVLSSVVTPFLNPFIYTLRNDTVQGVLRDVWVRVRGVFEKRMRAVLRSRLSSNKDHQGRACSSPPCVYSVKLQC
Procedure, shortened: as §1

OR6K2 (Homo sapiens) = molecular target: T9, OR6K2 (Homo sapiens) (UniProt Q8NGY2)
T9 sequence (whole entry): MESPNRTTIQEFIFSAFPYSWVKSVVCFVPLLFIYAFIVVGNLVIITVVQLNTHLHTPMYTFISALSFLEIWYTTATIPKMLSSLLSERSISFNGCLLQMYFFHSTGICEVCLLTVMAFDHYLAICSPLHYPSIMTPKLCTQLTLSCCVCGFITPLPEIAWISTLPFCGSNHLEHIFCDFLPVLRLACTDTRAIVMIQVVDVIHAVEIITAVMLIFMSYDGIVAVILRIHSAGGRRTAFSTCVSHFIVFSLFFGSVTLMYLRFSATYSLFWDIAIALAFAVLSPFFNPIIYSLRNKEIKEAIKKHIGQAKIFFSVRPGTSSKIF
Procedure, shortened: as §1

OR6K3 = tested on: T10, OR6K3
T10 sequence (whole entry): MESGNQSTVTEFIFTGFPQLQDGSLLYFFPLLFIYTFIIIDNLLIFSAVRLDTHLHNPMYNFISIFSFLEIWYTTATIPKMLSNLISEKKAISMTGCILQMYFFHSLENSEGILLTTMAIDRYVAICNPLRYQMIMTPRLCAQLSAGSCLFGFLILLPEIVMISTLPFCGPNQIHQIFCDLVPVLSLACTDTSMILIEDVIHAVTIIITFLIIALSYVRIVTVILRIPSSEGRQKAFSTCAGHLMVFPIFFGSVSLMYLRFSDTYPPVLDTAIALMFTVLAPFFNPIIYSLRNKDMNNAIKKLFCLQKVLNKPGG
Procedure, shortened: as §1

OR6K6 (Homo sapiens) = molecular target: T11, OR6K6 (Homo sapiens) (UniProt Q8NGW6)
T11 sequence (whole entry): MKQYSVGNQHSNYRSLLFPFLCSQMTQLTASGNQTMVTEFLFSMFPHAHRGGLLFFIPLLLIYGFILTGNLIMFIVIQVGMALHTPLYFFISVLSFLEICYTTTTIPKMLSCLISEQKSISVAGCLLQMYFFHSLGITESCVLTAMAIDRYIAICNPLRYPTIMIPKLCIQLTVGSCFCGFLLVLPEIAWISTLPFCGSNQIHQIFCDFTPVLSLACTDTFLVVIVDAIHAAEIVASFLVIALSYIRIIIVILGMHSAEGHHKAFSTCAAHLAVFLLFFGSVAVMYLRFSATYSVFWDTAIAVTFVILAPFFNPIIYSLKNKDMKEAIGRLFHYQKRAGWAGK
Procedure, shortened: as §1

OR6M1 (Homo sapiens) = molecular target: T12, OR6M1 (Homo sapiens) (UniProt Q8NGM8)
T12 sequence (whole entry): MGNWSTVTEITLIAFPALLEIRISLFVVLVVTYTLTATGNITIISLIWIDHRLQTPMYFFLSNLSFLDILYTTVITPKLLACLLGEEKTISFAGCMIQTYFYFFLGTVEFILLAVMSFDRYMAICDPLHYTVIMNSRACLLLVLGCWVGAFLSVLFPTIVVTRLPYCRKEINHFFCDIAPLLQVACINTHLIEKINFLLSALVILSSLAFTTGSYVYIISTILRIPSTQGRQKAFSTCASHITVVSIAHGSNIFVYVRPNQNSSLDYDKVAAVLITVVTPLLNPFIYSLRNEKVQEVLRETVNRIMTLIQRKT
Procedure, shortened: as §1

OR6M1 R224C = tested on: T13, OR6M1 R224C
T13 sequence (whole entry): T12 sequence (whole entry) with R224C
Procedure, shortened: as §1

OR6M1 T276K = tested on: T14, OR6M1 T276K
T14 sequence (whole entry): T12 sequence (whole entry) with T276K
Procedure, shortened: as §1

OR6N1 (Homo sapiens) = molecular target: T15, OR6N1 (Homo sapiens) (UniProt Q8NGY5)
T15 sequence (whole entry): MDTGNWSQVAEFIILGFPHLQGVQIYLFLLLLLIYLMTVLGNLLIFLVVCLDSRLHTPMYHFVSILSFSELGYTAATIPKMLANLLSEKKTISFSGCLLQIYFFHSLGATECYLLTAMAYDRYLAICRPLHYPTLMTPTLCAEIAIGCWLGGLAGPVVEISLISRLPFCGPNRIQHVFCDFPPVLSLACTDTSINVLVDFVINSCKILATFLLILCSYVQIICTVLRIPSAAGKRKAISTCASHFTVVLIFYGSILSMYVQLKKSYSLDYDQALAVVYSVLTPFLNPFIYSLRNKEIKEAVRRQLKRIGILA
Procedure, shortened: as §1

OR6N2 (Homo sapiens) = molecular target: T16, OR6N2 (Homo sapiens) (UniProt Q8NGY6)
T16 sequence (whole entry): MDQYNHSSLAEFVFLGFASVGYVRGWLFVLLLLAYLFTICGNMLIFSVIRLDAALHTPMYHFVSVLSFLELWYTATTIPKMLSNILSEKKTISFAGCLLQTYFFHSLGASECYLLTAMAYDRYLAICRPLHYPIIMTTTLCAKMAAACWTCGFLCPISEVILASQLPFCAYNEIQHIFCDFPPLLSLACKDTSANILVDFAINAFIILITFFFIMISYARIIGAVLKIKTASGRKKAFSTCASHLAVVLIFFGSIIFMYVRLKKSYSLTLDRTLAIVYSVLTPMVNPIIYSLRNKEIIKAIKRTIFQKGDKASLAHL
Procedure, shortened: as §1

OR6P1 (Homo sapiens) = molecular target: T17, OR6P1 (Homo sapiens) (UniProt Q8NGX9)
T17 sequence (whole entry): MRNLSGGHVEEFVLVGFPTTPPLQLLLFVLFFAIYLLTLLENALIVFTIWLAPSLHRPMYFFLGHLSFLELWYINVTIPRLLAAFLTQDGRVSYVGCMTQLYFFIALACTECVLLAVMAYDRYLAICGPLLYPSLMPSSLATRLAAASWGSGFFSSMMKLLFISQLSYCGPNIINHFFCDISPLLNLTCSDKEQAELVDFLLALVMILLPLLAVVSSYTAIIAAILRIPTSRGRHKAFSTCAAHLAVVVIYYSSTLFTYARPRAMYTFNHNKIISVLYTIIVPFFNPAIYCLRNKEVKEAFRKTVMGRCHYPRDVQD
Procedure, shortened: as §1

OR6Q1 (Homo sapiens) = molecular target: T18, OR6Q1 (Homo sapiens) (UniProt Q8NGQ2)
T18 sequence (whole entry): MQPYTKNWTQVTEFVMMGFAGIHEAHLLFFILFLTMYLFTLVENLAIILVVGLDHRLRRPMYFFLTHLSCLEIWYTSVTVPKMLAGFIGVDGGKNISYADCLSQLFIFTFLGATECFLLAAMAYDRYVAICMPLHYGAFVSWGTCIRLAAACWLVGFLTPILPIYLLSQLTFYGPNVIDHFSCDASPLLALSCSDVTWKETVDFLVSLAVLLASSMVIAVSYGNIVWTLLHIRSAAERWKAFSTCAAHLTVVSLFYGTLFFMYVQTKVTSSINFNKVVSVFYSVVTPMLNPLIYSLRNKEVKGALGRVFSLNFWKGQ
Procedure, shortened: as §1

OR6J1 (Homo sapiens) [2] = molecular target: T19, OR6J1 (Homo sapiens) (UniProt Q8NGC5); remark: listed apart in the source
T19 sequence (whole entry): T8 sequence (whole entry) with S250P
Procedure, shortened: as §1

OR6K3 (Homo sapiens) = molecular target: T20, OR6K3 (Homo sapiens) (UniProt Q8NGY3)
T20 sequence (whole entry): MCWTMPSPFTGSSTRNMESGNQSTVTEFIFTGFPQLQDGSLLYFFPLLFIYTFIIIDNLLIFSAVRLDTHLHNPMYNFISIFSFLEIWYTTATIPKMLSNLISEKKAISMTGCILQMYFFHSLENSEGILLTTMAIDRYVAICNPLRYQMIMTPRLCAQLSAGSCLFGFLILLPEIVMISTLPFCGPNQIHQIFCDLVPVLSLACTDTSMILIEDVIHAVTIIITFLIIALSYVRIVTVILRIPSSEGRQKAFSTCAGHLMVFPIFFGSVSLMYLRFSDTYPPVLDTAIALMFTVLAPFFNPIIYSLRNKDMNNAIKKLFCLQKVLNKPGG
Procedure, shortened: as §1

Measured: odorant receptor agonist call

CC1=NC(C)C(C)S1 (centres undefined)
not listed: OR6J1 (Homo sapiens) [2] | OR6K3 (Homo sapiens)
inactive: all other assays above

CC(=O)c1c(C)c([N+](=O)[O-])c(C(C)(C)C)c([N+](=O)[O-])c1C
not listed: OR6J1 (Homo sapiens) [1] | OR6K3 | OR6M1 R224C | OR6M1 T276K
inactive: all other assays above
